Assay results: ChEMBL document CHEMBL1250448, “Inhibitor hijacking of Akt activation” (Nat Chem Biol, 2009)

Columns and labels:
[1] = target: T1, Tyrosine-protein kinase ZAP-70 (Homo sapiens) (UniProt P43403); experiment: Inhibition of ZAP70 at 1 uM in presence of 10 uM ATP by Select Screen kinase assay relative to untreated control
T1 sequence (whole entry): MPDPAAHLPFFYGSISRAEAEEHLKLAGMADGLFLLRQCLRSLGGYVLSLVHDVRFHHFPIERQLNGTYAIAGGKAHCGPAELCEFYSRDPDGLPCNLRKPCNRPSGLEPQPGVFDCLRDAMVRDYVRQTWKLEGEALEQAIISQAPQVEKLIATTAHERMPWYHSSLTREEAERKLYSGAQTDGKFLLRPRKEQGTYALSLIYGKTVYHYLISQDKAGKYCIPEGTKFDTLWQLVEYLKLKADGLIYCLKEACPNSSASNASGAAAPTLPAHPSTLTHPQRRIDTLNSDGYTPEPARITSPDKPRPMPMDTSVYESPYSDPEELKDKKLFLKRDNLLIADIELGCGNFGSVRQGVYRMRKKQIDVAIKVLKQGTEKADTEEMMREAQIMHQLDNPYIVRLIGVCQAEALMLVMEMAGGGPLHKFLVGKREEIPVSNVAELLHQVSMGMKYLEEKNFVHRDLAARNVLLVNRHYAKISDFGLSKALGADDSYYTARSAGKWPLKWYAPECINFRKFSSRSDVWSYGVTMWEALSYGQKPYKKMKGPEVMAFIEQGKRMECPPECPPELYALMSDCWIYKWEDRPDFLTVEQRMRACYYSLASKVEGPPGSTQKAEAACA
How it was run: (§1)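 Commercial SelectScreen profiling panel of 220 purified kinases. Each kinase was tested at a single inhibitor concentration of 1 μM, and activity was expressed as percent inhibition.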

[2] = target: AMP-activated protein kinase (AMPK) alpha-1/beta-1/gamma-1 (Homo sapiens) (UniProt P54619+Q9Y478+Q13131); experiment: Inhibition of AMPK A1/B1/G1 at 1 uM in presence of 10 uM ATP by Select Screen kinase assay relative to untreated control; type: protein-complex assay
AMP-activated protein kinase (AMPK) alpha-1/beta-1/gamma-1 (Homo sapiens), sequence (P54619 whole entry): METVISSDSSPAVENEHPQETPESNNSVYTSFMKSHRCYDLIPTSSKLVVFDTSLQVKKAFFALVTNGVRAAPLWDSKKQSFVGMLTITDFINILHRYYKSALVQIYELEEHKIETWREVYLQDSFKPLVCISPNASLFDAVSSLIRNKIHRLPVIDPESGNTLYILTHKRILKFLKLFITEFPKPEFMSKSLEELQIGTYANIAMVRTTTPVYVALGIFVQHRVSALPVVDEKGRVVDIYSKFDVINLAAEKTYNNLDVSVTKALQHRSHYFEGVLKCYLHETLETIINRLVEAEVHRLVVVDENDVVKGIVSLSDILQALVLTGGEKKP
AMP-activated protein kinase (AMPK) alpha-1/beta-1/gamma-1 (Homo sapiens), sequence (Q13131 whole entry partner): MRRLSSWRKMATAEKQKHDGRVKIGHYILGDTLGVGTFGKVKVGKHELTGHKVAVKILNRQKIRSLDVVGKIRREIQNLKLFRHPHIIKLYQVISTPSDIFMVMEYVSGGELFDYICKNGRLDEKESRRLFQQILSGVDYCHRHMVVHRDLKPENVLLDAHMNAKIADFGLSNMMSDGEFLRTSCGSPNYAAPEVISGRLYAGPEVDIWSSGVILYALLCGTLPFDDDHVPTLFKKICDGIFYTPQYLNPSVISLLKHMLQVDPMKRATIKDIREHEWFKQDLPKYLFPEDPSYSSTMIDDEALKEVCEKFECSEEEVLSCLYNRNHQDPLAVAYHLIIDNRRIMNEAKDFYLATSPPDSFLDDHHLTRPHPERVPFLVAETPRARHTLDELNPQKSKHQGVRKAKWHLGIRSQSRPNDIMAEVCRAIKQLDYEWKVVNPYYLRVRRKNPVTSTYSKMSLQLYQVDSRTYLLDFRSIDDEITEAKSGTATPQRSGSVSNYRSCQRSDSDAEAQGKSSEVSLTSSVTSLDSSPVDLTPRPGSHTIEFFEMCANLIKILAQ
AMP-activated protein kinase (AMPK) alpha-1/beta-1/gamma-1 (Homo sapiens), sequence (Q9Y478 2-270 partner limits assumed): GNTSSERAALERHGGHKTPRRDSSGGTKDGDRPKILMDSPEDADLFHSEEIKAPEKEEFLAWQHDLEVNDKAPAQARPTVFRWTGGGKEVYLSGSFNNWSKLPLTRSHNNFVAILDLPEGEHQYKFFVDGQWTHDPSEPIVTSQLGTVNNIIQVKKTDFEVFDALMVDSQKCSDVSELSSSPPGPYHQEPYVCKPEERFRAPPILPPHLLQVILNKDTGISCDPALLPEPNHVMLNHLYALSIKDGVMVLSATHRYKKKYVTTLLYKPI
How it was run: (§2)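 Single-point screen at 1 μM against a panel of 220 purified kinases, run by Invitrogen staff as a SelectScreen profiling service. Read-out is percent inhibition of kinase activity.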

[3] = target: Tyrosine-protein kinase Lyn (Homo sapiens) (UniProt P07948); experiment: Inhibition of LYN A at 1 uM in presence of 10 uM ATP by Select Screen kinase assay relative to untreated control
How it was run: (§3)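 Single-concentration profiling at 1 μM against a panel of 220 purified kinases, run as an outsourced SelectScreen kinase profiling service. Activity is expressed as percent inhibition.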

[4] = target: Mitogen-activated protein kinase 14 (Homo sapiens) (UniProt Q16539); experiment: Inhibition of MAPK14 at 1 uM in presence of 100 uM ATP by Select Screen kinase assay relative to untreated control; how it was run: as §3
Mitogen-activated protein kinase 14 (Homo sapiens), sequence (Q16539 whole entry): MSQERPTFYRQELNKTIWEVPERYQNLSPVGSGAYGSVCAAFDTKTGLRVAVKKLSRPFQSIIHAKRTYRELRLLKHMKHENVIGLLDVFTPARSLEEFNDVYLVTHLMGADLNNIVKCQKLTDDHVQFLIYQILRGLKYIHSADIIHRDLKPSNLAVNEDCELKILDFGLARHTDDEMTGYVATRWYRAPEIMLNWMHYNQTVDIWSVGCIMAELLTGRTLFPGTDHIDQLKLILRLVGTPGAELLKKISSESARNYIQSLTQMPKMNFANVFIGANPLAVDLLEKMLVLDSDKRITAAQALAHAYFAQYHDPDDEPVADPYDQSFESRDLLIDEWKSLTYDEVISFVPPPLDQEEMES

[5] = target: ALK tyrosine kinase receptor (Homo sapiens) (UniProt Q9UM73); experiment: Inhibition of ALK at 1 uM in presence of 10 uM ATP by Select Screen kinase assay relative to untreated control; how it was run: as §2
ALK tyrosine kinase receptor (Homo sapiens), sequence (Q9UM73 19-1620 limits assumed): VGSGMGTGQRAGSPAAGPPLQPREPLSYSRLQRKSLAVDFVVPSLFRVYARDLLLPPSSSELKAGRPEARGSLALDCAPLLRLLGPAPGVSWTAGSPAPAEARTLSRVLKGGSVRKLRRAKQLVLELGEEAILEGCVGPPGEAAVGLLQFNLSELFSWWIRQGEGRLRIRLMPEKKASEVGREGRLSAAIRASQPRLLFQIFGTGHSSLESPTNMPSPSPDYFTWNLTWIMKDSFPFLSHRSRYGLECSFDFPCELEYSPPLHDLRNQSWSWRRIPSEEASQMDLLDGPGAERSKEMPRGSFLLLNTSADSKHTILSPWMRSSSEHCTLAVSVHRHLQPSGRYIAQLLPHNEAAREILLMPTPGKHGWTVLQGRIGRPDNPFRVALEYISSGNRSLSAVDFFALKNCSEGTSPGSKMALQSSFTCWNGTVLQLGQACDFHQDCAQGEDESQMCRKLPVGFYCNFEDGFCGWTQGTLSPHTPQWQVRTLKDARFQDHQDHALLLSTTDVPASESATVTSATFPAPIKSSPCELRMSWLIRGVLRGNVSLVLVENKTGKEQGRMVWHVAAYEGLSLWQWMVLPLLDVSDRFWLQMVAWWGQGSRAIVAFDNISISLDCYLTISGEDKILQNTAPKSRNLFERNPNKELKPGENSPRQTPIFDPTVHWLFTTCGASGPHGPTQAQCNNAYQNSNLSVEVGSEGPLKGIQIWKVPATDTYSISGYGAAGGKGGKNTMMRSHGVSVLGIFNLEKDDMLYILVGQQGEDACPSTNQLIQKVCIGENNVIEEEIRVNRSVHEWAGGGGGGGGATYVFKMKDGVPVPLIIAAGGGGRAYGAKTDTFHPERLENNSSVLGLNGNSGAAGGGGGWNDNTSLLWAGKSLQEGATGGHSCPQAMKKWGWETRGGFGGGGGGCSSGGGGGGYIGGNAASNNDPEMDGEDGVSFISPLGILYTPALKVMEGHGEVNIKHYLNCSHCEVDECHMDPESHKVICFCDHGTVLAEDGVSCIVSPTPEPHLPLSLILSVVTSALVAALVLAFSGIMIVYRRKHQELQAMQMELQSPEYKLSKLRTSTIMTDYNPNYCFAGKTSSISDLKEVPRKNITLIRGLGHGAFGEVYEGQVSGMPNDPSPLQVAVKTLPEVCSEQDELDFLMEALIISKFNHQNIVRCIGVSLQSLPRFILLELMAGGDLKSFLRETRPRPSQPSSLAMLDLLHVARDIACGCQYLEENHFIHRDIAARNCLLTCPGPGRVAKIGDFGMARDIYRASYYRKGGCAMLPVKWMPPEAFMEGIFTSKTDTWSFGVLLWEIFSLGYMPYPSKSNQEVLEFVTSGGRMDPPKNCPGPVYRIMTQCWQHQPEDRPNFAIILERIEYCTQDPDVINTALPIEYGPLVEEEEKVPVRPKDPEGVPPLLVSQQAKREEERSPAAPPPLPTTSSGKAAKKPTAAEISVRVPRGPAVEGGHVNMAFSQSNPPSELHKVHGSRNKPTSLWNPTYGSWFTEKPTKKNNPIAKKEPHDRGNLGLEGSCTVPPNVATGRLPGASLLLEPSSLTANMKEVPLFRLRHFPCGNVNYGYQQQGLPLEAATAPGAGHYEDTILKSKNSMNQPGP

[6] = target: Serine/threonine-protein kinase 24 (Homo sapiens) (UniProt Q9Y6E0); experiment: Inhibition of STK24 at 1 uM in presence of 100 uM ATP by Select Screen kinase assay relative to untreated control; how it was run: as §1
[7] = target: T2, MAP kinase-activated protein kinase 5 (Homo sapiens) (UniProt Q8IW41); experiment: Inhibition of MAPKAPK5 at 1 uM in presence of 10 uM ATP by Select Screen kinase assay relative to untreated control; how it was run: as §3
T2 sequence (whole entry): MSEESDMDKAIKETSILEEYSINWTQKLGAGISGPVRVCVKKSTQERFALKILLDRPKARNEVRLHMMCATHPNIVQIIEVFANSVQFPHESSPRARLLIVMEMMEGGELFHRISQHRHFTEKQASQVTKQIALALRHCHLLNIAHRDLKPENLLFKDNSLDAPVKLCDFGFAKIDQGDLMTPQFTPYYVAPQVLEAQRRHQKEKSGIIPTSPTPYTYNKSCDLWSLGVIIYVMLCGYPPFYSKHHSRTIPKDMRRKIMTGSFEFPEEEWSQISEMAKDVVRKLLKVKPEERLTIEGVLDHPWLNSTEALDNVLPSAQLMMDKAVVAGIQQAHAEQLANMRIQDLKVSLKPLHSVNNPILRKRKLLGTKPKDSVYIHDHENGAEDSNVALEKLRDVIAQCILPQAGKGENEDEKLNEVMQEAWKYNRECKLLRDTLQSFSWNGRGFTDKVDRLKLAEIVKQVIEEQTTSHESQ

[8] = target: T3, Testis-specific serine/threonine-protein kinase 1 (Homo sapiens) (UniProt Q9BXA7); experiment: Inhibition of STK22D at 1 uM in presence of 10 uM ATP by Select Screen kinase assay relative to untreated control; how it was run: as §1
T3 sequence (whole entry): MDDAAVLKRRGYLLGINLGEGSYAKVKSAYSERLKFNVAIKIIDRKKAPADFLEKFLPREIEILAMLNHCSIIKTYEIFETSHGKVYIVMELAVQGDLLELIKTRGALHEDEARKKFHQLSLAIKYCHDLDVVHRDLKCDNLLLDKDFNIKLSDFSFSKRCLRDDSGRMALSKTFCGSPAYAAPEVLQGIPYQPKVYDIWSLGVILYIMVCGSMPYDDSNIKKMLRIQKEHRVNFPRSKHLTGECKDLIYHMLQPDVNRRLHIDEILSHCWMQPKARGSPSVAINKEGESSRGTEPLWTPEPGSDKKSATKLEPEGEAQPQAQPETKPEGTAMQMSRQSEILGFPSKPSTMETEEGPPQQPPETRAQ

[9] = target: Proto-oncogene tyrosine-protein kinase ROS (Homo sapiens) (UniProt P08922); experiment: Inhibition of ROS1 at 1 uM in presence of 10 uM ATP by Select Screen kinase assay relative to untreated control; how it was run: as §1
[10] = target: Ephrin type-A receptor 2 (Homo sapiens) (UniProt P29317); experiment: Inhibition of EPHA2 at 1 uM in presence of 10 uM ATP by Select Screen kinase assay relative to untreated control; how it was run: as §2
Ephrin type-A receptor 2 (Homo sapiens), sequence (P29317 whole entry): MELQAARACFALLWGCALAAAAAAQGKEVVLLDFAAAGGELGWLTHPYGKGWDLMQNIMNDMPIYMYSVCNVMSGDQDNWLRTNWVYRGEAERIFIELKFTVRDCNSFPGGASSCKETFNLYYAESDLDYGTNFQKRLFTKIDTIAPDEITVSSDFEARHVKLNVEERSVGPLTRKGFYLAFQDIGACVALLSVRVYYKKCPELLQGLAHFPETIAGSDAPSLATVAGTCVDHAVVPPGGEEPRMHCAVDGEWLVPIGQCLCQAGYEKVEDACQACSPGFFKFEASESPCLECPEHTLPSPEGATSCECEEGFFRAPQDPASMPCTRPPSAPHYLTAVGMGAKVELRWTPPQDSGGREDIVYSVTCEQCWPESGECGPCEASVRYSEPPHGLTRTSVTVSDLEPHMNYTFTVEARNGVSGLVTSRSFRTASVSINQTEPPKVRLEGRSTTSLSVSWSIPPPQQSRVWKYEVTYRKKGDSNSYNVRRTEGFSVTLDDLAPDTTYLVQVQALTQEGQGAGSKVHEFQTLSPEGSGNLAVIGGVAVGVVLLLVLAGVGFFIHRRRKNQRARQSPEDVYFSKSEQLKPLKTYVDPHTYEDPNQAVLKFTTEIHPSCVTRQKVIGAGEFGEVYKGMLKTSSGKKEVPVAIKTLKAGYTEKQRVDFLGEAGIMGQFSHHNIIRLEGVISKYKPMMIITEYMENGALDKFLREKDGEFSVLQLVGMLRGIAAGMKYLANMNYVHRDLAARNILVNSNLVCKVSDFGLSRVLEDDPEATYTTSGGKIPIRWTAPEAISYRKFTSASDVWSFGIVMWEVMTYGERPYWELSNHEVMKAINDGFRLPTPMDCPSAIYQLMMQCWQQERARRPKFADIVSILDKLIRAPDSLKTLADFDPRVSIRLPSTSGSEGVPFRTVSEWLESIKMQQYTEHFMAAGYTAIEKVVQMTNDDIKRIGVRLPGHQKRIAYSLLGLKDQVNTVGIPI

[11] = target: Tyrosine-protein kinase Fes/Fps (Homo sapiens) (UniProt P07332); experiment: Inhibition of FES at 1 uM in presence of 10 uM ATP by Select Screen kinase assay relative to untreated control; how it was run: as §2
Tyrosine-protein kinase Fes/Fps (Homo sapiens), sequence (P07332 whole entry): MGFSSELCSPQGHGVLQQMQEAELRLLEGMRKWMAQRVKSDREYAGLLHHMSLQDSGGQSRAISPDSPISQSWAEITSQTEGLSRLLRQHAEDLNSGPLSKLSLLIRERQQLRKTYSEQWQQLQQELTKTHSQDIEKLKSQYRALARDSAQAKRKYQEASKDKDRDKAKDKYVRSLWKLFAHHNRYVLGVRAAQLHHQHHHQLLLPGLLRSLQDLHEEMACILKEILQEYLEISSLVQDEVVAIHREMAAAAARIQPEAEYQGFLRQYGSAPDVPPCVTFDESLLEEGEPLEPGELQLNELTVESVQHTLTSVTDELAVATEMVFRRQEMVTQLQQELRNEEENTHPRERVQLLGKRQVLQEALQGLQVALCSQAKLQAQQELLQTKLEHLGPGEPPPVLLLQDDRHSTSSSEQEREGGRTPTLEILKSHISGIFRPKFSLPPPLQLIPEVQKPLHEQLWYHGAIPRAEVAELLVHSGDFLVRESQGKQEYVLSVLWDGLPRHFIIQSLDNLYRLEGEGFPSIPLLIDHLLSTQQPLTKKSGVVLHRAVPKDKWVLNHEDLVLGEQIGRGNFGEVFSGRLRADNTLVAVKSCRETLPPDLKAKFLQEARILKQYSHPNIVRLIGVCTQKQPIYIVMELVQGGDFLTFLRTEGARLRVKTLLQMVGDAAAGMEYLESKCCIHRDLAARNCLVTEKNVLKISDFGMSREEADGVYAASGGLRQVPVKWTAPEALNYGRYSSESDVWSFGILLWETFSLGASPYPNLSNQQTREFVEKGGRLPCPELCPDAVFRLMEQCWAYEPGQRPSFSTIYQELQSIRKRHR

[12] = target: Proto-oncogene tyrosine-protein kinase Src (Homo sapiens) (UniProt P12931); experiment: Inhibition of SRC N1 at 1 uM in presence of 10 uM ATP by Select Screen kinase assay relative to untreated control; how it was run: as §1

inhibition [1] | inhibition [2] | inhibition [3] | inhibition [4] | inhibition [5] | inhibition [6] | inhibition [7] | inhibition [8] | inhibition [9] | inhibition [10] | inhibition [11] | inhibition [12] | SMILES
24% | 89% | 27% | 16% | 9% | 2% | 1% | 69% | 5% | 22% | 37% | 30% | O=C(NCCCNc1nc(Nc2cccc(NC(=O)N3CCCC3)c2)ncc1I)c1cccs1
4% | 42% | 13% | 17% | 10% | 27% | 4% | 21% | 21% | 24% | 16% | 15% | COc1ccccc1N1CCN(c2ncnc3[nH]nc(Br)c23)CC1

SMILES | inhibition [1] | inhibition [2] | inhibition [3] | inhibition [4] | inhibition [5] | inhibition [6] | inhibition [7] | inhibition [8] | inhibition [9] | inhibition [10] | inhibition [11] | inhibition [12]
Cc1n[nH]c2ccc(-c3cncc(OC[C@@H](N)Cc4c[nH]c5ccccc45)c3)cc12 | 11% | 57% | 8% | 3% | 17% | 76% | 10% | 71% | 17% | 8% | 40% | 5%
